Laboratory results taken from ChEMBL document CHEMBL1687824, “Overexpression of patA and patB, which encode ABC transporters, is associated with fluoroquinolone resistance in clinical isolates of Streptococcus pneumoniae” (2011).
≈ marks a conversion by molar mass, not a printed value.

Tests used:
Type in all cases: functional
Streptococcus pneumoniae [1] = test: Antibacterial activity against wild type Streptococcus pneumoniae M4 NCTC 7465 type 1 by standardized agar doubling dilution method
In short: (§1)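 MIC by agar doubling dilution following BSAC guidelines. Strains grown in brain heart infusion broth 24 h at 37°C in 5% CO2. Where an efflux pump inhibitor applies, MIC redetermined with reserpine at 20 μg/ml or sodium orthovanadate at 50 μM. Synergy taken as a fall in MIC of ≥2 dilutions with inhibitor present. Dye resistance defined relative to R6 (both dyes ≥2 dilutions higher).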

Streptococcus pneumoniae [2] = test: Antibacterial activity against Streptococcus pneumoniae M317 overexpressing patA, patB and inactivated patB with single mutation by standardized agar doubling dilution method in presence of 50 uM sodium orthovanadate efflux pump inhibitor
In short: (§2)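 MICs were determined by BSAC agar doubling dilution in the presence of sodium orthovanadate at 50 μM. Cultures were grown in BHI broth for 24 h at 37°C in 5% CO2, with R6 as control. Synergy was defined as an MIC reduction of ≥2 dilutions with the inhibitor present.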

Streptococcus pneumoniae [3] = test: Antibacterial activity against wild type Streptococcus pneumoniae R6 by standardized agar doubling dilution method in presence of 50 uM sodium orthovanadate efflux pump inhibitor; in short: as §1
Streptococcus pneumoniae [4] = test: Antibacterial activity against Streptococcus pneumoniae M310 overexpressing patA, patB and inactivated patB with single mutation by standardized agar doubling dilution method in presence of 50 uM sodium orthovanadate efflux pump inhibitor
In short: (§3)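 MICs determined by BSAC standardized agar doubling dilution. Strains were grown in brain heart infusion broth for 24 h at 37°C in 5% CO2. Inhibitor arms had reserpine at 20 μg/ml or sodium orthovanadate at 50 μM in the agar. Mutants were made by transforming magellan2 insertion amplimers into clinical isolates and selecting on spectinomycin 100 mg/liter, with a no-DNA spontaneous-mutation control.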

Streptococcus pneumoniae [5] = test: Antibacterial activity against Streptococcus pneumoniae M317 overexpressing patA, patB and inactivated patB with single mutation by standardized agar doubling dilution method
In short: (§4)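 MICs were determined by agar doubling dilution following BSAC guidelines, with no efflux inhibitor. Strains were grown in brain heart infusion broth for 24 h at 37°C in 5% CO2. Species identity was confirmed by Gram stain, optochin sensitivity and capsule test. Control strain R6 was tested alongside.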

Streptococcus pneumoniae [6] = test: Antibacterial activity against Streptococcus pneumoniae M311B overexpressing patA, patB and inactivated patB with single mutation by standardized agar doubling dilution method; in short: as §3
Streptococcus pneumoniae [7] = test: Antibacterial activity against Streptococcus pneumoniae M50A overexpressing patA, patB and inactivated patA with single mutation by standardized agar doubling dilution method in presence of 50 uM sodium orthovanadate efflux pump inhibitor; in short: as §2
Streptococcus pneumoniae [8] = test: Antibacterial activity against Streptococcus pneumoniae M314 overexpressing patA, patB and inactivated patA with single mutation by standardized agar doubling dilution method in presence of 50 uM sodium orthovanadate efflux pump inhibitor; in short: as §3
Streptococcus pneumoniae [9] = test: Antibacterial activity against Streptococcus pneumoniae M314 overexpressing patA, patB and inactivated patA with single mutation by standardized agar doubling dilution method in presence of 20 ug/ml reserpine efflux pump inhibitor; in short: as §3
Streptococcus pneumoniae [10] = test: Antibacterial activity against Streptococcus pneumoniae M315 overexpressing patA, patB and inactivated patA with single mutation by standardized agar doubling dilution method in presence of 20 ug/ml reserpine efflux pump inhibitor; in short: as §3
Streptococcus pneumoniae [11] = test: Antibacterial activity against fluoroquinolone, dye-resistant Streptococcus pneumoniae M87 overexpressing patA, patB by standardized agar doubling dilution method in presence of 50 uM sodium orthovanadate efflux pump inhibitor; in short: as §1
Streptococcus pneumoniae [12] = test: Antibacterial activity against Streptococcus pneumoniae M309 overexpressing patA, patB and inactivated patB with single mutation by standardized agar doubling dilution method in presence of 20 ug/ml reserpine efflux pump inhibitor; in short: as §3
Streptococcus pneumoniae [13] = test: Antibacterial activity against fluoroquinolone, dye-resistant Streptococcus pneumoniae M74 overexpressing patA, patB by standardized agar doubling dilution method; in short: as §1
Streptococcus pneumoniae [14] = test: Antibacterial activity against Streptococcus pneumoniae M310 overexpressing patA, patB and inactivated patB with single mutation by standardized agar doubling dilution method in presence of 20 ug/ml reserpine efflux pump inhibitor; in short: as §3
Streptococcus pneumoniae [15] = test: Antibacterial activity against Streptococcus pneumoniae M309 overexpressing patA, patB and inactivated patB with single mutation by standardized agar doubling dilution method; in short: as §3
Streptococcus pneumoniae [16] = test: Antibacterial activity against Streptococcus pneumoniae M319 overexpressing patA, patB and inactivated patB with single mutation by standardized agar doubling dilution method; in short: as §4
Streptococcus pneumoniae [17] = test: Antibacterial activity against fluoroquinolone-resistant Streptococcus pneumoniae by standardized agar doubling dilution method in presence of 50 uM sodium orthovanadate efflux pump inhibitor; in short: as §1
Streptococcus pneumoniae [18] = test: Antibacterial activity against Streptococcus pneumoniae M306 overexpressing patA, patB and inactivated patB with single mutation by standardized agar doubling dilution method; in short: as §3
Streptococcus pneumoniae [19] = test: Antibacterial activity against Streptococcus pneumoniae M319 overexpressing patA, patB and inactivated patB with single mutation by standardized agar doubling dilution method in presence of 20 ug/ml reserpine efflux pump inhibitor
In short: (§5)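 MICs were determined by BSAC agar doubling dilution in the presence of reserpine at 20 μg/ml. Strains were grown in BHI broth for 24 h at 37°C in 5% CO2, with R6 as control. Synergy was defined as an MIC drop of ≥2 dilutions with the inhibitor.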

Streptococcus pneumoniae [20] = test: Antibacterial activity against fluoroquinolone, dye-resistant Streptococcus pneumoniae M50 overexpressing patA, patB by standardized agar doubling dilution method in presence of 50 uM sodium orthovanadate efflux pump inhibitor; in short: as §1
Streptococcus pneumoniae [21] = test: Antibacterial activity against Streptococcus pneumoniae M87B overexpressing patA, patB and inactivated patB with single mutation by standardized agar doubling dilution method in presence of 20 ug/ml reserpine efflux pump inhibitor; in short: as §5
Streptococcus pneumoniae [22] = test: Antibacterial activity against Streptococcus pneumoniae M55B overexpressing patA, patB and inactivated patB with single mutation by standardized agar doubling dilution method; in short: as §4
Streptococcus pneumoniae [23] = test: Antibacterial activity against Streptococcus pneumoniae M314 overexpressing patA, patB and inactivated patA with single mutation by standardized agar doubling dilution method; in short: as §3
Streptococcus pneumoniae [24] = test: Antibacterial activity against fluoroquinolone-resistant Streptococcus pneumoniae M79 FQ-R overexpressing patA, patB by standardized agar doubling dilution method in presence of 50 uM sodium orthovanadate efflux pump inhibitor
In short: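 Clinical S. pneumoniae isolates grown in BHI broth 24 h at 37°C in 5% CO2. MICs by agar doubling dilution per BSAC guidelines, alone or with efflux inhibitor reserpine (20 μg/ml) or sodium orthovanadate (50 μM). Synergy defined as ≥2-dilution MIC reduction in presence of inhibitor.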

Streptococcus pneumoniae [25] = test: Antibacterial activity against fluoroquinolone, dye-resistant Streptococcus pneumoniae M297 overexpressing patA, patB by standardized agar doubling dilution method in presence of 20 ug/ml reserpine efflux pump inhibitor; in short: as §1
Streptococcus pneumoniae [26] = test: Antibacterial activity against Streptococcus pneumoniae M302 overexpressing patA, patB and inactivated patA with single mutation by standardized agar doubling dilution method in presence of 50 uM sodium orthovanadate efflux pump inhibitor; in short: as §3
Streptococcus pneumoniae [27] = test: Antibacterial activity against Streptococcus pneumoniae M316 overexpressing patA, patB and inactivated patA with single mutation by standardized agar doubling dilution method in presence of 50 uM sodium orthovanadate efflux pump inhibitor; in short: as §2
Streptococcus pneumoniae [28] = test: Antibacterial activity against Streptococcus pneumoniae M302 overexpressing patA, patB and inactivated patA with single mutation by standardized agar doubling dilution method in presence of 20 ug/ml reserpine efflux pump inhibitor; in short: as §3
Streptococcus pneumoniae [29] = test: Antibacterial activity against Streptococcus pneumoniae M315 overexpressing patA, patB and inactivated patA with single mutation by standardized agar doubling dilution method; in short: as §3

## O=C(O)c1cn(C2CC2)c2cc(N3CCNCC3)c(F)cc2c1=O [CIPROFLOXACIN]
Streptococcus pneumoniae [1]
  MIC: 1 µg/mL (≈ 3.02 µM)
Streptococcus pneumoniae [2]
  MIC: 8 µg/mL
Streptococcus pneumoniae [3]
  MIC: 0.1 µg/mL
Streptococcus pneumoniae [4]
  MIC: 2 µg/mL
Streptococcus pneumoniae [5]
  MIC: 8 µg/mL (≈ 24.1 µM)
Streptococcus pneumoniae [6]
  MIC: 8 µg/mL (≈ 24.1 µM)
Streptococcus pneumoniae [7]
  MIC: 4 µg/mL
Streptococcus pneumoniae [8]
  MIC: 8 µg/mL
Streptococcus pneumoniae [9]
  MIC: 8 µg/mL
Streptococcus pneumoniae [10]
  MIC: 1 µg/mL
Streptococcus pneumoniae [11]
  MIC: 16 µg/mL
Streptococcus pneumoniae [12]
  MIC: 1 µg/mL
Streptococcus pneumoniae [13]
  MIC: 64 µg/mL (≈ 193 µM)
Streptococcus pneumoniae [14]
  MIC: 1 µg/mL
Streptococcus pneumoniae [15]
  MIC: 4 µg/mL (≈ 12.1 µM)
Streptococcus pneumoniae [16]
  MIC: 16 µg/mL (≈ 48.3 µM)
Streptococcus pneumoniae [17]
  MIC90: 2 µg/mL
Streptococcus pneumoniae [18]
  MIC: 4 µg/mL (≈ 12.1 µM)
Streptococcus pneumoniae [19]
  MIC: 16 µg/mL
Streptococcus pneumoniae [20]
  MIC: 32 µg/mL
Streptococcus pneumoniae [21]
  MIC: 8 µg/mL
Streptococcus pneumoniae [22]
  MIC: 2 µg/mL (≈ 6.04 µM)
Streptococcus pneumoniae [23]
  MIC: 8 µg/mL (≈ 24.1 µM)
Streptococcus pneumoniae [24]
  MIC: 16 µg/mL
Streptococcus pneumoniae [25]
  MIC: 2 µg/mL
Streptococcus pneumoniae [26]
  MIC: 4 µg/mL
Streptococcus pneumoniae [27]
  MIC: 8 µg/mL
Streptococcus pneumoniae [28]
  MIC: 4 µg/mL
Streptococcus pneumoniae [29]
  MIC: 2 µg/mL (≈ 6.04 µM)

## CC[n+]1c(-c2ccccc2)c2cc(N)ccc2c2ccc(N)cc21.[Br-] [HOMIDIUM BROMIDE]
Streptococcus pneumoniae [1]
  MIC: 2 µg/mL
Streptococcus pneumoniae [2]
  MIC: 0.5 µg/mL
Streptococcus pneumoniae [3]
  MIC: 0.1 µg/mL
Streptococcus pneumoniae [4]
  MIC: 8 µg/mL
Streptococcus pneumoniae [5]
  MIC: 0.5 µg/mL
Streptococcus pneumoniae [6]
  MIC: 0.5 µg/mL
Streptococcus pneumoniae [7]
  MIC: 0.5 µg/mL
Streptococcus pneumoniae [8]
  MIC: 0.5 µg/mL
Streptococcus pneumoniae [9]
  MIC: 0.5 µg/mL
Streptococcus pneumoniae [10]
  MIC: 0.12 µg/mL
Streptococcus pneumoniae [11]
  MIC: 1 µg/mL
Streptococcus pneumoniae [12]
  MIC: 0.5 µg/mL
Streptococcus pneumoniae [13]
  MIC: 4 µg/mL
Streptococcus pneumoniae [14]
  MIC: 0.5 µg/mL
Streptococcus pneumoniae [15]
  MIC: 16 µg/mL
Streptococcus pneumoniae [16]
  MIC: 0.5 µg/mL
Streptococcus pneumoniae [17]
  MIC90: 0.5 µg/mL
Streptococcus pneumoniae [18]
  MIC: 0.25 µg/mL
Streptococcus pneumoniae [19]
  MIC: 0.5 µg/mL
Streptococcus pneumoniae [20]
  MIC: 1 µg/mL
Streptococcus pneumoniae [21]
  MIC: 0.5 µg/mL
Streptococcus pneumoniae [22]
  MIC: 0.5 µg/mL
Streptococcus pneumoniae [23]
  MIC: 0.5 µg/mL
Streptococcus pneumoniae [24]
  MIC: 0.5 µg/mL
Streptococcus pneumoniae [25]
  MIC: 0.5 µg/mL
Streptococcus pneumoniae [26]
  MIC: 0.5 µg/mL
Streptococcus pneumoniae [27]
  MIC: 0.5 µg/mL
Streptococcus pneumoniae [28]
  MIC: 0.5 µg/mL
Streptococcus pneumoniae [29]
  MIC: 0.25 µg/mL
